Assay [1] in a line: inhibitors of TNFa-induced NFkB p65 translocation, primary screen, imaging, HUVEC, MLSMR starter and 10KST1 sets (AID 438;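 active = inhibition above 20% together with a positive visual image hit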;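 also: compound added about 3h40 before a 20 min TNFalpha stimulation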;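 as to inhibition: signal is the nuclear over cytoplasmic p65 intensity ratio per well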). Conditions: HUVEC TNFa-induced p65 nuclear translocation; cell count: measured here: nuclei count (cytotoxicity indicator), at 2.08 µM; inhibition: at 2 µM, stronger effect = higher value, 0% TNFa-plus-vehicle, 100% no-TNFa wells.
Assay [2] in a line: endothelial E-selectin expression blockers – imaging, HUVEC, immunofluorescence, MLSMR starter and 10KST1 sets, primary screen (AID 487;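 active = visually confirmed hit in the image check and inhibition above 20%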;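 as to inhibition: signal is fraction of cell area covered by stained E-selectin grains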;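 as to nuclei count: 100% = median nuclei count of all wells on the same plate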). Conditions: HUVEC TNFalpha-induced E-selectin immunofluorescence imaging, at 2 µM; inhibition: stronger effect = higher value; nuclei count: measured here: cell number, toxicity.
Assay [3] is described as follows: Primary imaging screen for DUSP6 inhibitors that restore phospho-Erk in transfected HeLa cells, chemical complementation (AID 609;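 active = compounds giving at least 50% inhibition in the cell-based MKP-3 phosphatase rescue imaging test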;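 as to inhibition: phospho-Erk level distribution per well compared with pooled transfected vehicle control wells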). Conditions: HeLa MKP-3 transfected, phospho-Erk imaging KS statistic, at 10 µM, cells stimulated with TPA for 15 min.
Assay [4] has as its target Dual specificity protein phosphatase 6 (Homo sapiens) (UniProt Q16828). The assay is described as above. Conditions: HeLa MKP-3 transfected, phospho-Erk imaging KS statistic; at 10 µM; stronger effect = higher value; cells stimulated with TPA for 15 min.
Assay [5] deals with Voltage-gated potassium channel subunit beta-2 (Rattus norvegicus) (UniProt P62483). The assay can be described thus: inhibitors of rat Kvbeta2 reductase activity – biochemical, NADPH fluorescence, primary screen (AID 622;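 active = fluorescence slope higher than the sample average by over 3 SD, cut at about -0.22 in these data, passing the limit was not always enough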;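 also: slope of raw intensity against log time taken from 70 to 1610 s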). The note with it: recombinant KvBeta, 4-cyanobenzaldehyde reduction, at 10 µM, stronger effect = higher value.
The target is the same in assay [6]. Kind of assay: enhancers of rat Kvbeta2 NADPH turnover – biochemical, NADPH fluorescence, primary screen (AID 623).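 Also: fluorescence intensity change per second fitted from 20 to 320 s.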 The note with it: Recombinant KvBeta, NADPH fluorescence decrease slope, 10 min; at 10 µM; stronger effect = lower value.
The target of assay [7] is Alpha-2C adrenergic receptor (Homo sapiens) (UniProt P18825). Kind of assay: compounds altering alpha2C-coupled GIRK flux – cell-based, HEK293 alpha2C/GIRK1/2, thallium flux, primary screen (AID 624;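 active = fluorescence slope after compound addition differing from the mean of all screened samples at 99.7% confidence, in either direction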;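 also: slope of fluorescence ratio to pre-addition baseline per second over 15 to 24 s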). The note with it: thallium flux BTC fluorescence, at 10 µM, actives lie on both sides.
Assay [8] can be described thus: inhibitors of larval lipid processing in zebrafish, primary screen, whole organism, PED6 fluorescence, gall bladder and intestine (AID 686;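 active = a full or partial loss of lipid-probe fluorescence in the fish gall bladder, intestine or both, judged by eye; inactive = no fluorescence loss, or compound toxic to the fish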;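 also: larvae 5 to 7 days old with five fish per well; signal comes from phospholipase A2 cleavage of quenched PED6 carried via bile; overnight exposure to compound and PED6 before scoring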). The note with it: Zebrafish larvae PED6 lipid processing, fluorescence scoring; screened at 20 µM (by protocol). The method, boiled down:
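System: live zebrafish larvae aged 5-7 days, whole organism; measure: graded gall bladder and intestinal fluorescence inhibition per well; incubation: overnight exposure; reagent: ingested quenched lipid PED6 at 100 nM; signal: By-eye fluorescence microscopy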

The nature of assay [9]: loss of swimming-algae plug formation – whole organism, Chlamydomonas reinhardtii, WT vs cilia-less mutant, absorbance, 96-well, primary screen (AID 463189;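 active = inhibition at or above 50% relative to wild type and mutant plate controls; inactive = inhibition below 50%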;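 also: 0% = wild type cc124 cells in DMSO and 100% = ciliumless bld1 mutant cells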). The note with it: Chlamydomonas reinhardtii gravitaxis, OD600 absorbance, 2 days; at 10 µM; stronger effect = higher value.
The mark [10] stands for this setting: measured here: cell density z-score.
Where [11] appears, read: measured here: nuclear c-Myc green intensity z-score.
The mark [12] stands for this setting: measured here: nuclear pErk red intensity z-score, stronger effect = higher value.

Here are results for twelve molecules from PubChem BioAssay.

By inhibition is commonly meant the relative decrease from the control value, in per cent.

Structures are written as SMILES. The source made the active and inactive calls.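 The calls were made as follows, unless noted: active = NADPH fluorescence slope more negative than the mean of all samples by about 3 SD, 99.7% confidence; inactive = the rest.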

Sequence of Alpha-2C adrenergic receptor (Homo sapiens) (P18825 whole entry, looked up): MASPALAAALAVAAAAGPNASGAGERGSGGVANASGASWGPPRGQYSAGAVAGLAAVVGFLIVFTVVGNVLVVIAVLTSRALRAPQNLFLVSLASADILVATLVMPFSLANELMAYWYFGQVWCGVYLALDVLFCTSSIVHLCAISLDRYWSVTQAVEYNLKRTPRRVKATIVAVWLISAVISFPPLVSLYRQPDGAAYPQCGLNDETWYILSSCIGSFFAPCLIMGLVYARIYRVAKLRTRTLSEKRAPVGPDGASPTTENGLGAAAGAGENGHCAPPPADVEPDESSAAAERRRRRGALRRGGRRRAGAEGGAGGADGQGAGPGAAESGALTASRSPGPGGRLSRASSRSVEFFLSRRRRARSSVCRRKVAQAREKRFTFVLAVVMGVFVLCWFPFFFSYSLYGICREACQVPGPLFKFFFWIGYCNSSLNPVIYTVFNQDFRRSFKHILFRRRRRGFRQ
Sequence of Voltage-gated potassium channel subunit beta-2 (Rattus norvegicus) (P62483 whole entry, looked up): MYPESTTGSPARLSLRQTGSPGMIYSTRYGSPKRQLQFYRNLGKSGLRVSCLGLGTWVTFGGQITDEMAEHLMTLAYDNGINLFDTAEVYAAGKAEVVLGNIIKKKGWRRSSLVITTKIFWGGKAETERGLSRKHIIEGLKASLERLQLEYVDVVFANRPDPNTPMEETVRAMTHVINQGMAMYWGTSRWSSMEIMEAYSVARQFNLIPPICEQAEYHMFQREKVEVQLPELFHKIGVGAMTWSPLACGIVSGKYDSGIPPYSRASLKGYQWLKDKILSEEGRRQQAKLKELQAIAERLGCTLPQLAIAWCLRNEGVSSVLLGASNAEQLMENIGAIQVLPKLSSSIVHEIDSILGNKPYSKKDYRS
Sequence of Dual specificity protein phosphatase 6 (Homo sapiens) (Q16828 whole entry, looked up): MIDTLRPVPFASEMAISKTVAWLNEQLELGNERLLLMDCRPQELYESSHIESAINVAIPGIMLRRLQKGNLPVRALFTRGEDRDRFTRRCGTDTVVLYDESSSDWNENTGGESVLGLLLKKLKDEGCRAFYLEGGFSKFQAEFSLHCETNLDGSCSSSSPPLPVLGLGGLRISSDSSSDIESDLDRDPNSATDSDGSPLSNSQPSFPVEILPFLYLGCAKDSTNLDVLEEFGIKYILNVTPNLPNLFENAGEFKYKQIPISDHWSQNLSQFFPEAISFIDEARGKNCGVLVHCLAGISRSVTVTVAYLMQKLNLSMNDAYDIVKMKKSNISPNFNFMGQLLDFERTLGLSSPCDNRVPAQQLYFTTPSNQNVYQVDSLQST

`CCOP(=O)(c1ccccc1)c1nc(-c2ccccc2C)oc1N1CCCCC1` (stereo unspecified): the cell count in assay [1] worked out at 603. Moreover, the inhibition in assay [1] is -2.4% (inactive); in [2], -34% (inactive); in assay [4] it was 13.2% (inactive); in assay [9] it was 56.6% (active). Further, the nuclei count in [2] came to 167%. The values for the z-score in [3] (setting [10]), in assay [3] (setting [11]) and in assay [3] (setting [12]) were -0.907, 0.675 and 1.07, respectively. Also, the fluorescence slope in assay [5] was -0.49 (inactive). In addition, in assay [6], the NADPH fluorescence slope was -0.000125 (inactive). The slope in assay [7] was 0.00422 (inactive). Besides, the call in assay [8] was inactive.

In the case of `ClC(Br)=C(n1cnc2ccccc21)n1cnc2ccccc21`, the cell count in assay [1] is 536. The inhibition in [1] was -11% (inactive); in assay [2], -108% (inactive); in assay [4], 16.1% (inactive); in assay [9] it was 30.5% (inactive). Also, the nuclei count in assay [2] stood at 155%. The z-score in assay [3] (setting [10]) is 1.2; in [3] (setting [11]), -0.506; in [3] (setting [12]), -1.02. Moreover, the fluorescence slope in [5] was -0.523 (inactive). Further, the NADPH fluorescence slope in [6] is -3.7e-05 (inactive). Further, the slope in assay [7] was 0.00536 (inactive). In addition, the call in assay [8] was inactive.

Regarding `COc1ccc2c(c1)nc(N)n2Cc1ccccc1`, the cell count in assay [1] was determined as 570. The inhibition was -4.4% (inactive) in assay [1], 15% (inactive) in [2], 15.8% (inactive) in assay [4] and 12.8% (inactive) in assay [9]. In addition, the nuclei count in [2] amounted to 168%. For the same molecule, the z-score in assay [3] (setting [10]) is 2.35; in assay [3] (setting [11]), -1.31; in assay [3] (setting [12]) it was 1.13. For the same molecule, the fluorescence slope in assay [5] was -0.388 (inactive). The NADPH fluorescence slope in assay [6] is -2.5e-05 (inactive). The slope in assay [7] was 0.004 (inactive). In addition, in [8], the result was inactive.

Regarding `Cc1ccc2c(=O)c(CN(C)C3CCN(C)CC3)c(C)[nH]c2c1C`, the cell count in assay [1] was found to be 498. The inhibition was -21.3% (inactive) in assay [1], -40.5% (inactive) in assay [2], 1.12% (inactive) in [4] and 1.23% (inactive) in assay [9]. The nuclei count in [2] turned out to be 142%. Further, the results for the z-score in [3] (setting [10]), in assay [3] (setting [11]) and in [3] (setting [12]) were 0.488, 0.313 and -0.364, respectively. Also, the fluorescence slope in assay [5] is -0.491 (inactive). For the same molecule, the NADPH fluorescence slope in [6] is -4.5e-05 (inactive). In addition, the slope in assay [7] was 0.00468 (inactive). Besides, the result in assay [8] was inactive.

In the case of `O=C(c1coc(=O)c(Br)c1)N1CCCc2ccccc21`, in assay [1], the cell count was 384. Further, the inhibition is -0.8% (inactive) in [1], -39.7% (inactive) in assay [2], 3.42% (inactive) in assay [4] and 36.5% (inactive) in assay [9]. Moreover, in assay [2], the nuclei count worked out at 134%. The z-score in assay [3] (setting [10]) is -0.336; in [3] (setting [11]), -1.15; in assay [3] (setting [12]), 0.12. For the same molecule, in assay [5], the fluorescence slope was -0.437 (inactive). Besides, in assay [6], the NADPH fluorescence slope is -8e-05 (inactive). Also, the slope in [7] was 0.00466 (inactive). In addition, the molecule was called inactive in [8].

For `Clc1ccc(SCc2cn3ccsc3n2)cc1`, the cell count in assay [1] is 516. For the same molecule, the inhibition was -11.3% (inactive) in [1], -61.5% (inactive) in assay [2], -11% (inactive) in assay [4] and 31.1% (inactive) in assay [9]. In addition, the nuclei count in [2] is 170%. Also, the z-score in assay [3] (setting [10]) was -0.751; in assay [3] (setting [11]), 0.432; in assay [3] (setting [12]), -0.146. Besides, the fluorescence slope in assay [5] is -0.476 (inactive). Also, the NADPH fluorescence slope in assay [6] is -0.000195 (inactive). For the same molecule, the slope in assay [7] is 0.0044 (inactive). For the same molecule, in assay [8], the molecule was called inactive.

Turning to `Cc1ccnc(N2CCN(c3c4c(c(C#N)c5nc6ccccc6n35)CCC4)CC2)c1`, in assay [1], the cell count is 585. In addition, the inhibition in assay [1] was -9% (inactive); in [2], -90.1% (inactive); in assay [4], 15.9% (inactive); in assay [9], -3.36% (inactive). The same molecule displayed a nuclei count in [2] of 135%. The z-score in [3] (setting [10]) was -0.195; in assay [3] (setting [11]), 1.1; in assay [3] (setting [12]), 0.491. In assay [5], the fluorescence slope is -0.401 (inactive). The NADPH fluorescence slope in assay [6] is -2e-05 (inactive). Besides, the slope in assay [7] is 0.00557 (inactive). The call in assay [8] was inactive.

As for `O=S1(=O)C[C@@H](N2CCOCC2)[C@H](N2CCOCC2)C1`, in assay [1], the cell count was found to be 513. Moreover, the inhibition was 3.1% (inactive) in [1], -110% (inactive) in assay [2], -3.5% (inactive) in assay [4] and 3.28% (inactive) in [9]. Besides, the nuclei count in assay [2] is 133%. The z-score in [3] (setting [10]) is -0.578; in assay [3] (setting [11]), 0.935; in assay [3] (setting [12]), 0.179. For the same molecule, the fluorescence slope in assay [5] was -0.462 (inactive). Besides, in assay [6], the NADPH fluorescence slope is -7.3e-05 (inactive). Besides, the slope in assay [7] is 0.00558 (inactive). Besides, the molecule was called inactive in assay [8].

Consider `COC(=O)c1ccc(Cn2cnc3c(sc4nc(N5CCOCC5)c5c(c43)CCCC5)c2=O)o1`, for which the cell count in assay [1] is 505. In addition, the inhibition in [1] was 10.2% (inactive); in assay [2] it was -144% (inactive); in [4] it was -7.01% (inactive); in assay [9], 6.85% (inactive). The nuclei count in assay [2] was 132%. The values for the z-score in assay [3] (setting [10]), in assay [3] (setting [11]) and in assay [3] (setting [12]) were -0.452, 0.953 and 0.541, respectively. Moreover, the fluorescence slope in [5] was -0.47 (inactive). The NADPH fluorescence slope in [6] is -2.7e-05 (inactive). Also, in assay [7], the slope was 0.00736 (inactive). In addition, the outcome in assay [8] was “inactive; toxic”.

Take `COC(=O)Cn1cc(C(=O)OC)cc(Br)c1=O`: the cell count in [1] worked out at 507. Also, the inhibition in [1] was -0.8% (inactive); in [2], -135% (inactive); in assay [4] it was -8.76% (inactive); in assay [9] it was -6.78% (inactive). This molecule also showed a nuclei count in [2] of 136%. The z-score in assay [3] (setting [10]) amounted to 0.966; in assay [3] (setting [11]) it was 0.177; in [3] (setting [12]), 0.211. Moreover, in [5], the fluorescence slope is -0.539 (inactive). Besides, in assay [6], the NADPH fluorescence slope is -3.3e-05 (inactive). Further, in assay [7], the slope was 0.00509 (inactive). For the same molecule, the molecule was called inactive in assay [8].

`CCCSC1=C(C#N)C(c2ccc(OC)cc2)C2=C(CC(C)(C)CC2=O)N1` (stereo unspecified): in [1], the cell count was 364. The inhibition in [1] is -8.4% (inactive); in [2], -74.2% (inactive); in assay [4], -4.59% (inactive); in assay [9], 15.5% (inactive). In assay [2], this molecule gave a nuclei count of 160%. Moreover, the results for the z-score in assay [3] (setting [10]), in [3] (setting [11]) and in [3] (setting [12]) were 1.35, -0.891 and 0.22, respectively. Also, the fluorescence slope in [5] was -0.439 (inactive). For the same molecule, in assay [6], the NADPH fluorescence slope was -0.000144 (inactive). Further, the slope in assay [7] is 0.00555 (inactive). Besides, the result in assay [8] was inactive.

Turning to `Cc1nn(C)cc1CNC(=O)c1ccc(Br)o1`, the cell count in assay [1] was found to be 507. For the same molecule, the inhibition was -14.6% (inactive) in [1], -66.6% (inactive) in assay [2], 10.1% (inactive) in assay [4] and 0.36% (inactive) in assay [9]. In [2], the nuclei count stood at 111%. The z-score in assay [3] (setting [10]) was 0.29; in assay [3] (setting [11]), 0.777; in assay [3] (setting [12]) it was -0.409. In addition, the fluorescence slope in [5] is -0.444 (inactive). The NADPH fluorescence slope in assay [6] is -3.5e-08 (inactive). In assay [7], the slope was 0.00689 (inactive). The call in [8] was inactive.
